Results taken from the RNAGym collection of RNA variant scans (doi:10.1126/science.aae0568).
Variants at the floor of the assay were thinned out.

B1: tRNA (parent)
chain: GUUCCGUUGGCGUAAUGGUAACGCGUCUCCCUCCUAAGGAGAAGACUGCGGGUUCGAGUCCCGUACGGAACG

Variants of: B1
Experiment: yeast fitness relative to wild type (ratio to wild type); higher = fitter; tRNA-Arg(CCU), competitive growth, 37 C, YPD
Summary of the method: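 Variants of the tRNA-Arg(CCU) gene, chemically synthesised with a 3% per-site mutation rate at 69 sites, were placed at the native genomic locus in Saccharomyces cerevisiae. The pooled strains were competed in YPD at 37°C for 24 hours in six parallel replicates. Gene amplicons from the start population and from each end population were read by 100-nucleotide paired-end sequencing. Darwinian fitness relative to wild type came from changes in genotype frequencies; genotypes needed ≥ 100 starting reads, and estimates < 0.5 were set to 0.5.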
For U8C U32G U47C C55G, the yeast fitness was ≤ 0.5. For U8C U35A, the yeast fitness was 0.6. In the case of U8C U35G, the yeast fitness is reported as 0.693. Variant U8C U47C has a yeast fitness of 0.913. With U8C U53A U64C the yeast fitness was ≤ 0.5. U8C U54C showed a yeast fitness of 0.915. Variant U8C U59A has a yeast fitness of 0.721. U8C U59A A70G gave a yeast fitness of 0.556. With U8C U59A C66A the yeast fitness was ≤ 0.5. With U8C U59G the yeast fitness was 0.901. In the case of U8C U64A A65U, the yeast fitness is reported as 0.553. With U8G A14G A43C the yeast fitness was ≤ 0.5. In the case of U8G A14G C33U, the yeast fitness is reported as ≤ 0.5. In the case of U8G A14G C46U C55A C66U, the yeast fitness is reported as ≤ 0.5. With U8G A14G G18A U47A C55G the yeast fitness was ≤ 0.5. In the case of U8G A14G G18A U47A C62G, the yeast fitness is reported as ≤ 0.5. Variant U8G A14G U26A C62U has a yeast fitness of 0.578. For U8G A14U G18A G50A A57U A70G, the yeast fitness was ≤ 0.5. For U8G A14U G50A, the yeast fitness was ≤ 0.5. With U8G A14U G50A A57U G68C the yeast fitness was ≤ 0.5. In the case of U8G A15C G18C C49U U64A A69U, the yeast fitness is reported as ≤ 0.5. In the case of U8G A15U, the yeast fitness is reported as ≤ 0.5. For U8G A20C A43U G67A, the yeast fitness was ≤ 0.5. With U8G A20C C49G G50A G56C the yeast fitness was ≤ 0.5. In the case of U8G A20C U35C C49A C62A, the yeast fitness is reported as ≤ 0.5. With U8G A20G A37G G44A A65C the yeast fitness was ≤ 0.5. U8G A20U C62A gave a yeast fitness of 0.624. For U8G A20U G44C A57G, the yeast fitness was ≤ 0.5. For U8G A20U U53G C66G A70G, the yeast fitness was ≤ 0.5. For U8G A21C C24U C33A, the yeast fitness was ≤ 0.5. With U8G A21C C46U the yeast fitness was 0.554. U8G A21C U64A gave a yeast fitness of 0.516. Work on U8G A21G yielded a yeast fitness of 0.582. For U8G A21G C27A U35A C62A A65C G67A, the yeast fitness was ≤ 0.5. In the case of U8G A21G C29U C30A U32C, the yeast fitness is reported as ≤ 0.5. For U8G A21U C27G A57G, the yeast fitness was ≤ 0.5. In the case of U8G A21U C27G C49U, the yeast fitness is reported as 0.687. With U8G A21U C29U G68C the yeast fitness was ≤ 0.5. For U8G A36C A45U C49U, the yeast fitness was ≤ 0.5. With U8G A36C U53C A69G the yeast fitness was ≤ 0.5. U8G A36U showed a yeast fitness of 0.515. U8G A37C G52C showed a yeast fitness of 0.627. With U8G A37C U64A A70C the yeast fitness was ≤ 0.5. In the case of U8G A37G C55U, the yeast fitness is reported as ≤ 0.5. U8G A42G showed a yeast fitness of 0.58. For U8G A42G A57G, the yeast fitness was ≤ 0.5. Variant U8G A42U A69C has a yeast fitness of 0.509. In the case of U8G A43C G52A, the yeast fitness is reported as 0.847. With U8G A43U the yeast fitness was 0.66. In the case of U8G A43U C49U C55U, the yeast fitness is reported as ≤ 0.5. With U8G A45C C49U the yeast fitness was ≤ 0.5. With U8G A45U the yeast fitness was 0.648. For U8G A57G C60A, the yeast fitness was ≤ 0.5. With U8G A65C the yeast fitness was 0.733. Work on U8G A70C yielded a yeast fitness of 0.633. In the case of U8G C11A C27U A37G G39C C49G, the yeast fitness is reported as ≤ 0.5. U8G C11A C30U A57U showed a yeast fitness of 0.613. For U8G C11G U32A A57U C60A G68C, the yeast fitness was ≤ 0.5. U8G C11G U32A A70C gave a yeast fitness of 0.599. In the case of U8G C11G U32A C55U G67C, the yeast fitness is reported as ≤ 0.5. For U8G C11G U32A G67C, the yeast fitness was ≤ 0.5. For U8G C11U C24U A37U C66A, the yeast fitness was ≤ 0.5. U8G C11U U64A A70C showed a yeast fitness of 0.619. With U8G C22A C27U A40U the yeast fitness was ≤ 0.5. For U8G C22G G25A G63C, the yeast fitness was ≤ 0.5. For U8G C22G G25A G68A, the yeast fitness was ≤ 0.5. In the case of U8G C22U, the yeast fitness is reported as 0.632. In the case of U8G C22U A43G, the yeast fitness is reported as ≤ 0.5. Work on U8G C22U A69U yielded a yeast fitness of 0.731. U8G C22U C62U showed a yeast fitness of 0.529. For U8G C22U G23A C24G A43U, the yeast fitness was ≤ 0.5. In the case of U8G C22U G51C G58A, the yeast fitness is reported as ≤ 0.5. For U8G C22U U26A G52A, the yeast fitness was ≤ 0.5. With U8G C24A C30G A40G U47G the yeast fitness was ≤ 0.5. With U8G C24A U35G C46G U53C U54G the yeast fitness was ≤ 0.5. Variant U8G C24G has a yeast fitness of 0.537. With U8G C24G C33U the yeast fitness was ≤ 0.5. With U8G C24G G41A C49G C60A C62G A70C the yeast fitness was ≤ 0.5. With U8G C24G G41A C49U the yeast fitness was ≤ 0.5. For U8G C24G G63C, the yeast fitness was ≤ 0.5. Variant U8G C24U C29G A45G C61U A65C G67A G68A has a yeast fitness of 0.568. For U8G C27A C31A C33G, the yeast fitness was ≤ 0.5. With U8G C27U C30A A43C C60U the yeast fitness was ≤ 0.5. With U8G C27U C31U C33A G67C the yeast fitness was ≤ 0.5. For U8G C27U C62G, the yeast fitness was ≤ 0.5. In the case of U8G C27U G44C U47A C60U, the yeast fitness is reported as ≤ 0.5. In the case of U8G C29G C66A, the yeast fitness is reported as ≤ 0.5. For U8G C29G G38C G44A, the yeast fitness was 0.803. With U8G C29U C31U U54G A65U G67A the yeast fitness was ≤ 0.5. With U8G C30G C31U G39A the yeast fitness was 0.507. With U8G C30G C33G C61A A69U the yeast fitness was ≤ 0.5. U8G C30U C31G G39A A45U G52A showed a yeast fitness of 0.567. In the case of U8G C31U A37G U54A C55A, the yeast fitness is reported as ≤ 0.5. With U8G C31U C33G U47A G50U the yeast fitness was 0.608. For U8G C31U C66U, the yeast fitness was ≤ 0.5. With U8G C33A A37U G38C the yeast fitness was 0.529. For U8G C33A A37U G38C A70C, the yeast fitness was ≤ 0.5. In the case of U8G C33A C49U C66G, the yeast fitness is reported as ≤ 0.5. Variant U8G C33A C49U C66U has a yeast fitness of 0.609. U8G C33U A57C U64C A70G gave a yeast fitness of 0.511. With U8G C34A the yeast fitness was ≤ 0.5. U8G C34U A40C showed a yeast fitness of 0.591. U8G C46G showed a yeast fitness of 0.593. In the case of U8G C46G A57U, the yeast fitness is reported as ≤ 0.5. Variant U8G C46U C55A C66U has a yeast fitness of 0.524. In the case of U8G C49G A57U, the yeast fitness is reported as ≤ 0.5. For U8G C49U G51A A65U, the yeast fitness was ≤ 0.5. U8G C61A showed a yeast fitness of 0.562. U8G C66U showed a yeast fitness of 0.668. In the case of U8G G9A U19G U53C C60A, the yeast fitness is reported as ≤ 0.5. With U8G G9C A37U G50C the yeast fitness was ≤ 0.5. In the case of U8G G9C C33A G68A, the yeast fitness is reported as ≤ 0.5. With U8G G9U C30A the yeast fitness was ≤ 0.5. With U8G G9U C30A C55U the yeast fitness was ≤ 0.5. For U8G G10A C60U, the yeast fitness was 0.585. With U8G G10A C62G the yeast fitness was ≤ 0.5. In the case of U8G G10C A20G G63A, the yeast fitness is reported as ≤ 0.5. For U8G G10C C11U A37G U59C, the yeast fitness was ≤ 0.5. With U8G G12A A20G the yeast fitness was ≤ 0.5. For U8G G12A A21C U26C C60U, the yeast fitness was ≤ 0.5. For U8G G12A G38A A69U, the yeast fitness was ≤ 0.5. Variant U8G G12A G44A has a yeast fitness of 0.566. With U8G G12A G50C G52C C55U the yeast fitness was 0.618. With U8G G12C C55A the yeast fitness was ≤ 0.5. In the case of U8G G12C G39A, the yeast fitness is reported as ≤ 0.5. Work on U8G G17A A20C C22G C29G C34G yielded a yeast fitness of 0.549. With U8G G17A A20C C22G C29G C34G C60U C62U A69G the yeast fitness was ≤ 0.5. In the case of U8G G17A C24G C66U, the yeast fitness is reported as ≤ 0.5. In the case of U8G G17A C31A, the yeast fitness is reported as ≤ 0.5. For U8G G18C A37G A40G C55G C66A, the yeast fitness was ≤ 0.5. In the case of U8G G18C A37G A40G G63C, the yeast fitness is reported as 0.506. For U8G G18C C22U C29U C46A C55G, the yeast fitness was 0.574. For U8G G18C C49U G58A G67A, the yeast fitness was ≤ 0.5. U8G G23C A37G A70G showed a yeast fitness of 0.631. For U8G G25C A36G G48A, the yeast fitness was ≤ 0.5. In the case of U8G G25C A36G G48A C60A, the yeast fitness is reported as ≤ 0.5. Work on U8G G38A yielded a yeast fitness of 0.57. U8G G38A A69U gave a yeast fitness of 0.507. For U8G G38A G67A A69U, the yeast fitness was ≤ 0.5. In the case of U8G G38C G39C A40G G44A C46G G52A, the yeast fitness is reported as ≤ 0.5. U8G G38C G67U gave a yeast fitness of 0.529. For U8G G39C U59G C66U, the yeast fitness was ≤ 0.5. In the case of U8G G50C U64G, the yeast fitness is reported as 0.56. For U8G G51A A65C C66U, the yeast fitness was ≤ 0.5. For U8G G51C C60A, the yeast fitness was ≤ 0.5. U8G G52A showed a yeast fitness of 0.512. In the case of U8G G52A A70U, the yeast fitness is reported as ≤ 0.5. In the case of U8G G52C G67A, the yeast fitness is reported as ≤ 0.5. For U8G G68C, the yeast fitness was 0.583. For U8G U13A, the yeast fitness was 0.56. In the case of U8G U13A A43G U53A, the yeast fitness is reported as 0.58. Work on U8G U13A C30U G39C C55G yielded a yeast fitness of 0.526. For U8G U13A C34G, the yeast fitness was ≤ 0.5. For U8G U13G A37U G63C, the yeast fitness was ≤ 0.5. For U8G U16A C34A A36C U64C C66A, the yeast fitness was ≤ 0.5. In the case of U8G U16A G18C C22G, the yeast fitness is reported as ≤ 0.5. U8G U16C gave a yeast fitness of 0.6. For U8G U16G C62G, the yeast fitness was 0.616. In the case of U8G U19A C22A C66U, the yeast fitness is reported as ≤ 0.5. Work on U8G U19A U54A A57U C66U yielded a yeast fitness of 0.576. For U8G U19A U54A A57U G68C, the yeast fitness was ≤ 0.5. U8G U19C C46A gave a yeast fitness of 0.853. Variant U8G U26A has a yeast fitness of 0.605. In the case of U8G U26A G52A U54A C60A, the yeast fitness is reported as ≤ 0.5. For U8G U26A G67C, the yeast fitness was ≤ 0.5. With U8G U26A G68C the yeast fitness was ≤ 0.5. U8G U26C showed a yeast fitness of 0.592.
